GPR7 antagonist: antagonists of human GPR7 (neuropeptides B/W receptor 1). P48145. GPR7-expressing cells, fluorescence antagonist assay. AID 1861. actives 1.1% (n = 290,000). inhibition, % at 4.4 µM; in the data active = inhibition above about 16%, passing the limit was not always enough;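 also: cells stimulated with the agonist NPW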
Target sequence (P48145 whole entry, looked up): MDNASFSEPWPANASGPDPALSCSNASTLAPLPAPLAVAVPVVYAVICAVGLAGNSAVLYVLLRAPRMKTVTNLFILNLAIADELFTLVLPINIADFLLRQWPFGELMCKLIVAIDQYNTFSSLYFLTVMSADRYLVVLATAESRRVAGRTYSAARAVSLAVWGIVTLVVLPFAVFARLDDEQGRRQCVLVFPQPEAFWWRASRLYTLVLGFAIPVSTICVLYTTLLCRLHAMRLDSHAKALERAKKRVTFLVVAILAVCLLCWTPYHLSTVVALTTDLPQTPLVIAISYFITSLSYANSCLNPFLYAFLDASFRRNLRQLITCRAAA
pCIP destab: compounds decreasing mouse p/CIP protein stability; Q05BA5; F442A p/CIP-EGFP cells, EGFP fluorescence, 16 h; decrease of EGFP signal, % at 10 µM; actives 0.01% (n = 290,000);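 active = EGFP signal decrease of at least 30% at 10 µM or well 3 SD below plate mean, unless failing retest; inactive = the rest, including hits failing retest or dose response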
HCV core dimer: blocks dimerization of HCV core protein | actives 0.33% (n = 300,000) | AID 1899 | inhibition, % at 5 µM | TR-FRET GST/Flag-core106 dimerization, 1536-well;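 active = inhibition above the mean of all tested compounds plus 3 SD, set per screening campaign, cut at about 45% in these data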
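Assay system: GST-tagged and Flag-tagged HCV core protein residues 1-106 / Times: compound-protein-antibody incubation 4 h at 22.5 °C / Signal: time-resolved FRET, ex 340 nm, em 617 and 671 nm / Evaluation: % inhibition based on acceptor/donor emission ratio / Benchmarks: wells lacking GST-core106 and wells with excess unlabelled core106 / Repeats: singlicate, one well per compound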
DNA FID counter: fluorescent intercalator displacement, NS3 helicase counter-screen; DNA fluorescent intercalator displacement, fluorescence; inhibition, % at 7.9 µM; actives 0.17% (n = 290,000); AID 1845; in the data active = inhibition above about 37%;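 also: higher means more ethidium bromide displaced from hairpin DNA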
NS3 helicase inh: blocks Hepatitis C virus NS3 helicase unwinding; NS3 helicase DNA unwinding, Cy5 molecular beacon fluorescence; inhibition, % at 10.9 µM; actives 0.56% (n = 290,000);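 active = inhibition above the mean of all tested compounds plus 3 SD, set per campaign, cut at about 35% in these data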
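Material: hepatitis C virus NS3 helicase domain fragment enzyme; measured by: Cy5 fluorescence, 0 and 60 min reads; control set: DMSO and thioflavine S; incubation: 60 min unwinding reaction at 25 °C after ATP addition; read-out basis: % inhibition from 60/0 min fluorescence ratio, DMSO 0%, thioflavine S 100%; repeats: singlicate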
GPR7 antag conf: human GPR7 antagonism, confirmation assay; AID 1952; shares compounds with GPR7 antagonist; actives 52% (n = 2,400); inhibition, % at 4.4 µM; GPR7-expressing cells, calcium fluorescence antagonist mode; in the data active = inhibition above about 24%;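 also: stimulated with the GPR7 agonist NPW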
MCHR1 antag: MCHR1 (human) antagonism in GPR7 counter-screen | shares compounds with GPR7 antagonist | MCHR1-expressing cells, fluorescence antagonist assay | inhibition, % at 4.4 µM | actives 62% (n = 2,400); in the data active = inhibition above about 22%
Hits are given with their value. Sampled rows, rich in hits. Any-hit rate of the full collection: about 1.9%.

Screening COC(=O)CCN(C1CCCCC1)S(=O)(=O)c1ccc(S(=O)(=O)NC2CCCCC2)cc1 returned GPR7 antagonist 39.9, pCIP destab inactive, HCV core dimer inactive, DNA FID counter inactive, NS3 helicase inh inactive, GPR7 antag conf 51.0 and MCHR1 antag 32.5.
Cc1cc(C(=O)N2CCC(Cc3ccccc3)CC2)ccc1[N+](=O)[O-] was read as pCIP destab inactive, HCV core dimer inactive, DNA FID counter inactive, NS3 helicase inh inactive and MCHR1 antag inactive.
Screening COc1ccc(CN(C)CC(O)COc2ccc(-c3ccccc3)cc2)cc1OC (configuration not stated) returned GPR7 antagonist inactive, pCIP destab inactive, HCV core dimer inactive, DNA FID counter inactive and NS3 helicase inh inactive.
Screening Clc1ccc(CN2C3=NCCCN3c3ccccc32)cc1Cl returned GPR7 antagonist 24, pCIP destab inactive, HCV core dimer inactive, DNA FID counter inactive, NS3 helicase inh inactive, GPR7 antag conf 26 and MCHR1 antag 27.
O=C(Nc1ccccc1)Nc1cccc(C(F)(F)F)c1 was read as GPR7 antagonist 27, pCIP destab inactive, HCV core dimer inactive, DNA FID counter inactive, NS3 helicase inh inactive, GPR7 antag conf 41 and MCHR1 antag 61.
Screening O=C(O)CCn1c(SCCOc2ccccc2F)nc2ccccc21 returned GPR7 antagonist inactive, pCIP destab inactive, DNA FID counter inactive and NS3 helicase inh inactive.
`CC(=O)c1ccc(NC(=O)CSc2nnc(NC(=O)C3CC3)s2)cc1` gave GPR7 antagonist inactive, pCIP destab inactive, HCV core dimer inactive, DNA FID counter inactive and NS3 helicase inh inactive.
`O=C/C=C/c1c(-c2ccccc2)cc2oc3ccccc3cc1-2` gave GPR7 antagonist inactive, pCIP destab inactive, HCV core dimer inactive, DNA FID counter inactive and NS3 helicase inh inactive.
For COCCCn1c(=S)[nH]c2sc3c(c2c1=O)CCCC3 the results were GPR7 antagonist inactive, pCIP destab inactive, HCV core dimer inactive, DNA FID counter inactive and NS3 helicase inh inactive.
For COC(=O)c1ccccc1NC(=S)N(Cc1ccc2c(c1)OCO2)Cc1cc2cccc(C)c2[nH]c1=O the results were GPR7 antagonist inactive, pCIP destab inactive, HCV core dimer inactive, DNA FID counter inactive and NS3 helicase inh inactive.
For CNC(=S)N/N=C/c1cn(Cc2c(F)cccc2Cl)c2ccccc12 the results were GPR7 antagonist 30, pCIP destab inactive, HCV core dimer inactive, DNA FID counter inactive, NS3 helicase inh inactive, GPR7 antag conf 45 and MCHR1 antag 30.
`CN1/C(=C\C=C2/C(=O)Oc3ccccc3C2=O)C(C)(C)c2ccccc21` gave GPR7 antagonist 51, pCIP destab inactive, HCV core dimer inactive, DNA FID counter inactive, NS3 helicase inh inactive, GPR7 antag conf 76 and MCHR1 antag 88.
For CSCCCNC(=S)N1CCN(c2ccc(C(C)=O)cc2)CC1 the results were GPR7 antagonist 26, pCIP destab inactive, HCV core dimer inactive, DNA FID counter inactive, NS3 helicase inh inactive, GPR7 antag conf 28 and MCHR1 antag 31.
`CCCCn1c(=N)n(CC(O)COc2cccc(C)c2)c2ccccc21` (configuration not stated) gave GPR7 antagonist 33, pCIP destab inactive, HCV core dimer inactive, DNA FID counter inactive, NS3 helicase inh inactive, GPR7 antag conf 37 and MCHR1 antag 46.
`O=C1CN(C(=O)COC(=O)C23CC4CC(CC(O)(C4)C2)C3)c2ccccc2N1` gave GPR7 antagonist inactive, pCIP destab inactive, HCV core dimer inactive, DNA FID counter inactive and NS3 helicase inh inactive.
`CCc1noc(C)c1C(=O)OC(C)C(=O)Nc1ccccc1OC` (configuration not stated) gave HCV core dimer inactive.
For CC(=O)Nc1ccc(Sc2ncccc2C(=O)Nc2ccc(F)cc2)cn1 the results were GPR7 antagonist 62, pCIP destab inactive, HCV core dimer inactive, DNA FID counter inactive, NS3 helicase inh inactive, GPR7 antag conf 98 and MCHR1 antag 98.
`COc1ccc(NC(=O)Nc2nnc(-c3ccncc3)s2)cc1` gave GPR7 antagonist inactive, pCIP destab inactive, HCV core dimer inactive, DNA FID counter inactive and NS3 helicase inh inactive.
For O/N=C(/c1ccc(F)cc1)C1CC1c1c(F)cccc1Cl (configuration not stated) the results were GPR7 antagonist inactive, pCIP destab inactive, HCV core dimer inactive, DNA FID counter inactive and NS3 helicase inh inactive.
COc1cc(NC(=O)COc2cc(O)c3c(c2)OC(C)(C)CC3=O)cc(OC)c1OC was read as GPR7 antagonist 34, pCIP destab inactive, HCV core dimer inactive, DNA FID counter inactive, NS3 helicase inh inactive, GPR7 antag conf 51 and MCHR1 antag 79.
`Cc1nn(C)c(C)c1Nc1ccc(N2C(=O)C3CC=CCC3C2=O)cc1[N+](=O)[O-]` (configuration not stated) gave GPR7 antagonist inactive, pCIP destab inactive, HCV core dimer inactive, DNA FID counter inactive and NS3 helicase inh inactive.
For Nc1ccccc1-c1nc2ccccc2c(=O)o1 the results were GPR7 antagonist 49.2, pCIP destab inactive, HCV core dimer inactive, DNA FID counter inactive, NS3 helicase inh inactive, GPR7 antag conf inactive and MCHR1 antag inactive.
CC(C)CC(=O)NC(Nc1ccc([N+](=O)[O-])cc1)C(Cl)(Cl)Cl (configuration not stated) was read as GPR7 antagonist 26, pCIP destab inactive, HCV core dimer inactive, DNA FID counter inactive, NS3 helicase inh inactive, GPR7 antag conf inactive and MCHR1 antag 45.
`O=S(=O)(NCCCSc1ccccc1)c1ccccc1F` gave GPR7 antagonist 25, pCIP destab inactive, HCV core dimer inactive, DNA FID counter inactive, NS3 helicase inh inactive, GPR7 antag conf inactive and MCHR1 antag inactive.
`COc1ccc(-c2noc(CCCC(=O)Nc3ccc(C(N)=O)cc3)n2)cc1OC` gave GPR7 antagonist inactive, pCIP destab inactive, HCV core dimer inactive, DNA FID counter inactive and NS3 helicase inh inactive.
Screening Cc1ccc(N2C(=O)CN(Cc3ccccc3)C2=S)cc1C returned GPR7 antagonist inactive, pCIP destab inactive, HCV core dimer inactive, DNA FID counter inactive and NS3 helicase inh inactive.
Screening COc1ccc(-c2ccc(=O)n(Cc3ccc([N+](=O)[O-])cc3)n2)cc1 returned GPR7 antagonist 36, pCIP destab inactive, HCV core dimer inactive, DNA FID counter inactive, NS3 helicase inh inactive, GPR7 antag conf 52 and MCHR1 antag 83.
